Tests used:
[1] = n-Octanol/phosphate buffer partition coefficient, logP of the compound at pH 7.4 incubated for 85 mins by shake-flask method; type: physicochemical
How it was run: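 Octanol–water partition by shake-flask: n-octanol with 0.15 M phosphate buffer pH 7.4 at 10:1 volumes. Buffer-phase absorbance read before mixing, then shaken 50 min and centrifuged at 2500 rpm for 35 min. Buffer absorbance read again; P = (Ai−Af)/Af × Vw/Vo.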

MCF7 = experiment: Antiproliferative activity against human MCF7 cells assessed as cell growth inhibition at 10 uM incubated for 48 hrs by sulforhodamine B assay relative to control; type: functional
How it was run: (§1)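 NCI-60 single-dose screen at 10^-5 M. Cells grown in RPMI 1640 with 5% FBS and 2 mM L-glutamine, plated at 5,000–40,000 cells/well, and preincubated 24 h. Drug (DMSO stock) added and incubated 48 h at 37 °C, 5% CO2. Adherent cells fixed with cold TCA, stained with 0.4% SRB in 1% acetic acid, dye solubilized in 10 mM trizma base, A515 read. Percent growth taken against time-zero and untreated control.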

PC-3 = experiment: Antiproliferative activity against human PC-3 cells assessed as cell growth inhibition at 10 uM incubated for 48 hrs by sulforhodamine B assay relative to control; type: functional; how it was run: as §1
UO-31 = experiment: Antiproliferative activity against human UO-31 cells assessed as cell growth inhibition at 10 uM incubated for 48 hrs by sulforhodamine B assay relative to control; type: functional; how it was run: as §1
SN12C = experiment: Antiproliferative activity against human SN12C cells assessed as cell growth inhibition at 10 uM incubated for 48 hrs by sulforhodamine B assay relative to control; type: functional; how it was run: as §1
A498 = experiment: Antiproliferative activity against human A498 cells assessed as cell growth inhibition at 10 uM incubated for 48 hrs by sulforhodamine B assay relative to control; type: functional
How it was run: (§2)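 Single-dose NCI-60 prescreen at 10^-5 M. Cells in RPMI 1640 with 5% FBS and 2 mM L-glutamine, seeded 5,000–40,000 cells/well with 24 h preincubation, then drug exposure for 48 h at 37 °C under 5% CO2. Growth read by SRB staining of TCA-fixed cells at 515 nm against time-zero and untreated controls. Negative growth values denote cell kill.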

786-0 = experiment: Antiproliferative activity against human 786-0 cells assessed as cell growth inhibition at 10 uM incubated for 48 hrs by sulforhodamine B assay relative to control; type: functional; how it was run: as §2
NCI/ADR-RES = experiment: Antiproliferative activity against human NCI/ADR-RES cells assessed as cell growth inhibition at 10 uM incubated for 48 hrs by sulforhodamine B assay relative to control; type: functional; how it was run: as §1
SK-MEL-2 = experiment: Antiproliferative activity against human SK-MEL-2 cells assessed as cell growth inhibition at 10 uM incubated for 48 hrs by sulforhodamine B assay relative to control; type: functional; how it was run: as §1
LOX IMVI = experiment: Antiproliferative activity against human LOX IMVI cells assessed as cell growth inhibition at 10 uM incubated for 48 hrs by sulforhodamine B assay relative to control; type: functional; how it was run: as §1
SNB-75 = experiment: Antiproliferative activity against human SNB-75 cells assessed as cell growth inhibition at 10 uM incubated for 48 hrs by sulforhodamine B assay relative to control; type: functional; how it was run: as §1
SW-620 = experiment: Antiproliferative activity against human SW620 cells assessed as cell growth inhibition at 10 uM incubated for 48 hrs by sulforhodamine B assay relative to control; type: functional; how it was run: as §1
KM12 = experiment: Antiproliferative activity against human KM12 cells assessed as cell growth inhibition at 10 uM incubated for 48 hrs by sulforhodamine B assay relative to control; type: functional; how it was run: as §1
HT-29 = experiment: Antiproliferative activity against human HT-29 cells assessed as cell growth inhibition at 10 uM incubated for 48 hrs by sulforhodamine B assay relative to control; type: functional; how it was run: as §1
HCT-15 = experiment: Antiproliferative activity against human HCT-15 cells assessed as cell growth inhibition at 10 uM incubated for 48 hrs by sulforhodamine B assay relative to control; type: functional
How it was run: (§3)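 NCI-60 one-dose prescreen at 10^-5 M. Cells grown in RPMI 1640 with 5% FBS and 2 mM glutamine, preincubated 24 h, then exposed 48 h at 37 °C. Adherent lines TCA-fixed, SRB-stained, A515 read. Growth percent relative to time-zero and control; negative values mean cell kill.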

HCT-116 = experiment: Antiproliferative activity against human HCT-116 cells assessed as cell growth inhibition at 10 uM incubated for 48 hrs by sulforhodamine B assay relative to control; type: functional; how it was run: as §3
NCI-H522 = experiment: Antiproliferative activity against human NCI-H522 cells assessed as cell growth inhibition at 10 uM incubated for 48 hrs by sulforhodamine B assay relative to control; type: functional; how it was run: as §1
NCI-H460 = experiment: Antiproliferative activity against human NCI-H460 cells assessed as cell growth inhibition at 10 uM incubated for 48 hrs by sulforhodamine B assay relative to control; type: functional; how it was run: as §1
NCI-H322M = experiment: Antiproliferative activity against human NCI-H322M cells assessed as cell growth inhibition at 10 uM incubated for 48 hrs by sulforhodamine B assay relative to control; type: functional; how it was run: as §1
NCI-H23 = experiment: Antiproliferative activity against human NCI-H23 cells assessed as cell growth inhibition at 10 uM incubated for 48 hrs by sulforhodamine B assay relative to control; type: functional; how it was run: as §1
NCI-H226 = experiment: Antiproliferative activity against human NCI-H226 cells assessed as cell growth inhibition at 10 uM incubated for 48 hrs by sulforhodamine B assay relative to control; type: functional; how it was run: as §1
RPMI-8226 = experiment: Antiproliferative activity against human RPMI-8226 cells assessed as cell growth inhibition at 10 uM incubated for 48 hrs by sulforhodamine B assay relative to control; type: functional; how it was run: as §1
CCRF-CEM = experiment: Antiproliferative activity against human CCRF-CEM cells assessed as cell growth inhibition at 10 uM incubated for 48 hrs by sulforhodamine B assay relative to control; type: functional; how it was run: as §2
RXF 393 = experiment: Antiproliferative activity against human RXF 393 cells assessed as cell growth inhibition at 10 uM incubated for 48 hrs by sulforhodamine B assay relative to control; type: functional; how it was run: as §1
OVCAR-8 = experiment: Antiproliferative activity against human OVCAR-8 cells assessed as cell growth inhibition at 10 uM incubated for 48 hrs by sulforhodamine B assay relative to control; type: functional; how it was run: as §1
MDA-MB-435 = experiment: Antiproliferative activity against human MDA-MB-435 cells assessed as cell growth inhibition at 10 uM incubated for 48 hrs by sulforhodamine B assay relative to control; type: functional; how it was run: as §1
M14 = experiment: Antiproliferative activity against human M14 cells assessed as cell growth inhibition at 10 uM incubated for 48 hrs by sulforhodamine B assay relative to control; type: functional; how it was run: as §1
SF-539 = experiment: Antiproliferative activity against human SF-539 cells assessed as cell growth inhibition at 10 uM incubated for 48 hrs by sulforhodamine B assay relative to control; type: functional; how it was run: as §1
HOP-92 = experiment: Antiproliferative activity against human HOP-92 cells assessed as cell growth inhibition at 10 uM incubated for 48 hrs by sulforhodamine B assay relative to control; type: functional; how it was run: as §3

logD at 1.417 h [1] | SMILES | inhibition at 10 µM (MCF7) [%] | inhibition at 10 µM (PC-3) [%] | inhibition at 10 µM (UO-31) [%] | inhibition at 10 µM (SN12C) [%] | inhibition at 10 µM (A498) [%] | inhibition at 10 µM (786-0) [%] | inhibition at 10 µM (NCI/ADR-RES) [%] | inhibition at 10 µM (SK-MEL-2) [%] | inhibition at 10 µM (LOX IMVI) [%] | inhibition at 10 µM (SNB-75) [%] | inhibition at 10 µM (SW-620) [%] | inhibition at 10 µM (KM12) [%] | inhibition at 10 µM (HT-29) [%] | inhibition at 10 µM (HCT-15) [%] | inhibition at 10 µM (HCT-116) [%] | inhibition at 10 µM (NCI-H522) [%] | inhibition at 10 µM (NCI-H460) [%] | inhibition at 10 µM (NCI-H322M) [%] | inhibition at 10 µM (NCI-H23) [%] | also measured
1.44 | c1ccc2c(-c3cn4ccnc4c(-c4ccc5ncn(C6CCCCC6)c5c4)n3)cccc2c1 | 13 | 36.5 | 23 | 11.7 | 14 | 6.33 | 4.43 | 2.3 | 7.43 | 16.5 | 5.34 | 11.1 | 4.11 | 4.46 | 17.9 | 19.3 | 3.61 | 4.74 | 4.32 | inhibition at 10 µM (NCI-H226): 9.45%; inhibition at 10 µM (RPMI-8226): 22.9%; inhibition at 10 µM (CCRF-CEM): 17.5%
1.88 | O=Cc1ccc(-c2cn3ccnc3c(-c3ccc4ncn(Cc5ccccc5)c4c3)n2)cc1 | 47.8 | 19 | 82.2 | 20.7 | 11.2 | 46.7 | 37.4 | 27.8 | 46.9 | 21.4 | 4.21 | 3.69 | 17.5 | 49.1 | 92.6 | 25.2 | 37.8 | 11.2 | 54.5 | inhibition at 10 µM (RXF 393): 25%; inhibition at 10 µM (OVCAR-8): 44%; inhibition at 10 µM (MDA-MB-435): 13%; inhibition at 10 µM (M14): 23%; inhibition at 10 µM (SF-539): 31.5%; inhibition at 10 µM (NCI-H226): 0.53%; inhibition at 10 µM (HOP-92): 43%; inhibition at 10 µM (RPMI-8226): 82.5%; inhibition at 10 µM (CCRF-CEM): 77.9%
1.5 | O=Cc1ccc(-c2cn3ccnc3c(-c3ccc4ncn(C5CCCCC5)c4c3)n2)cc1 | 47.8 | 19 | 82.2 | 20.7 | 11.2 | 46.7 | 37.4 | 27.8 | 46.9 | 21.4 | 4.21 | 3.69 | 17.5 | 49.1 | 92.6 | 25.2 | 37.8 | 11.2 | 54.5 | inhibition at 10 µM (RXF 393): 25%; inhibition at 10 µM (OVCAR-8): 44%; inhibition at 10 µM (MDA-MB-435): 13%; inhibition at 10 µM (M14): 23%; inhibition at 10 µM (SF-539): 31.5%; inhibition at 10 µM (NCI-H226): 0.53%; inhibition at 10 µM (HOP-92): 43%; inhibition at 10 µM (RPMI-8226): 82.5%; inhibition at 10 µM (CCRF-CEM): 77.9%
